How the values were obtained:
[1] = melting temperature; fluorescence melt of hairpins on a sequencing array, two-state fit, raised by 9.35 °C to match UV melts; details: sodium 0.088 M
Method in brief: (§1)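 Cy3 signals were normalised both to pre-quench Cy3 and to control constructs. They came from library hairpins carrying annealed Cy3 and quencher oligos on a sequenced MiSeq flow cell, imaged in 50 mM Na-HEPES pH 8.0, 25 mM NaCl, in 2.5 °C steps up to 60 °C. Bootstrapped two-state fits gave melting temperature and folding enthalpy, and four replicates were combined by inverse variance. Fitted temperatures were then raised by 9.35 °C to match UV melts.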

[2] = folding enthalpy; higher = less favourable; fluorescence melt of hairpins on a sequencing array, two-state fit; details: sodium 0.088 M
Method in brief: as §1

Sequence | Tm [1] | folding enthalpy [2]
GGGACCCGAAAGGGACCC (((.(((....))).))) | 67 °C | -31.1 kcal/mol
GGTGGTGGAAACACTACC (((.(((....))).))) | 52.9 °C | -29.8 kcal/mol
GGGCTTCCGAAAGGACCC (((..(((....)))))) | 39.9 °C | -23.4 kcal/mol
GGTACGGGAAACCATACC ((((.((....)).)))) | 36.7 °C | -28.2 kcal/mol
GCAACTGGAAACGGTTGC (((((.(....).))))) | 54.2 °C | -45.2 kcal/mol
GATCGTCATGACGATC ((((((....)))))) | 61.4 °C | -40.3 kcal/mol
GCGCGTGGAAACATGCGC ((((.((....)).)))) | 67.9 °C | -40.2 kcal/mol
CGTCGACGGAAACGTACG (((..(((....)))))) | 38.1 °C | -20.2 kcal/mol
GTGTGCGAAAGCAACAC ((((((....))).))) | 61.3 °C | -30.1 kcal/mol
CGCAGCCGGAAACGGGCG (((..(((....)))))) | 47.9 °C | -20 kcal/mol
CGCCACGGAAACGTCGCG (((.(((....))).))) | 48.3 °C | -39.2 kcal/mol
GGTAGCGAAAGCTAGACC ((((((....)))..))) | 40.1 °C | -14.3 kcal/mol
GCCGTGGGAAACCACGAC (.(((((....))))).) | 52 °C | -14.8 kcal/mol
GGTAGACGAAAGTCAACC (((.(((....))).))) | 51.5 °C | -26.3 kcal/mol
GATCATCTACATGATC ((((((....)))))) | 46.2 °C | -38.5 kcal/mol
GCGGTCACCGC ((((...)))) | 63 °C | -23.8 kcal/mol
GTGGGCGAAAGCCCCAC ((((((....))).))) | 60.2 °C | -11.3 kcal/mol
GCAATATCGAAAGATTGC (((..(((....)))))) | 39.5 °C | -25.5 kcal/mol
GCCGACGAAAGTCTAGGC ((((((....)))..))) | 52.7 °C | -34.1 kcal/mol
GCTTGCTCGAAAGAGAGC (((..(((....)))))) | 49.1 °C | -21.3 kcal/mol
ATCCCGAAAGGGAT (((((....))))) | 60.9 °C | -29.1 kcal/mol
GGGTAGGAAACTACCC ((((((....)))))) | 58.8 °C | -29.6 kcal/mol
GATCCCTTCGGGGATC ((((((....)))))) | 65.2 °C | -39.8 kcal/mol

Sequence | Tm [1] | folding enthalpy [2]
GAGTTAGAAATAACTC ((((((....)))))) | 43.2 °C | -31.5 kcal/mol
GAGTACCGAAAGGTGCTC (((.(((....))).))) | 60.6 °C | -36.6 kcal/mol
GTCCCCGAAAGGGTGAC ((((((....))).))) | 53.3 °C | -22.6 kcal/mol
GATCTCTCGAGAGATC ((((((....)))))) | 54.1 °C | -40.5 kcal/mol
GCCGAAGGAAACTCCGGC ((((.((....)).)))) | 48.3 °C | -28 kcal/mol
GTTCTAGGAAACTAGAAC (((((((....))))))) | 53.1 °C | -35 kcal/mol
GACCAACGAAAGTTAGTC (((.(((....))).))) | 38.8 °C | -26 kcal/mol
GCTGACGCGAAAGCGAGC (((..(((....)))))) | 47.1 °C | -13.9 kcal/mol
GGTAGGGAAACCTACC ((((((....)))))) | 54.6 °C | -38.5 kcal/mol
GTCCCCGGAAACGAGGAC ((((.((....)).)))) | 48 °C | -32.1 kcal/mol
GCTATGGAAACATAGC ((((((....)))))) | 55.6 °C | -35.4 kcal/mol
GGGAAAGGAAACTCTCCC ((((.((....)).)))) | 30.2 °C | -17.2 kcal/mol
CGGGCGGAAACGCACCCG ((((((....)))..))) | 48.8 °C | -13.1 kcal/mol
CGCCCGGAAACGGCGGCG ((((((....)))..))) | 55.7 °C | -24.4 kcal/mol
GATCAAGTTATTGATC ((((((....)))))) | 49.8 °C | -35.8 kcal/mol
GGCGAGCGAAAGCTGCC (((.(((....)))))) | 66.9 °C | -27.6 kcal/mol
GATCACCTGGGTGATC ((((((....)))))) | 62.6 °C | -47.5 kcal/mol
GAGAAACGAAAGTTCTC (((.(((....)))))) | 40.9 °C | -24.4 kcal/mol
GTTGTGAAAACAAC (((((....))))) | 50.5 °C | -29.6 kcal/mol
GATCAGCAATCTGATC ((((((....)))))) | 47.2 °C | -32.5 kcal/mol
GTATGTGGAAACATATAC ((((.((....)).)))) | 37.2 °C | -23.1 kcal/mol
GATCCTCGTAAGGATC ((((((....)))))) | 54.5 °C | -35.3 kcal/mol
GAGTCACGAAAGTGCTC (((.(((....)))))) | 48.6 °C | -23.8 kcal/mol
